From ChEMBL document CHEMBL3608301, “Phenolic Compounds from Atriplex littoralis and Their Radiation-Mitigating Activity” (J Nat Prod, 2015)

Experiments:
PBL [1] = test: Radioprotective activity in 2-Gy gamma irradiated human PBL assessed as binucleated cells with micronuclei at 3.1 uM treated for 2 to 19 hrs followed by compound washout measured after 72 hrs by cytochalasin-B-blocked micronucleus assay (reference value: 15.5 +/- 0.6%); assay type: functional
Procedure, shortened: (§1)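 Venous blood from five healthy male volunteers was γ-irradiated at 2 Gy (0.45 Gy/min) at room temperature and cultured. Compounds (0.8−7.4 μM final) were added 2 to 19 h after irradiation, at 37 °C. Cultures were then rinsed and moved to fresh RPMI 1640 for 72 h. Cytokinesis-block micronucleus assay: ≥1000 binucleated cells scored per sample (Countryman–Heddle criteria). Controls were non-treated irradiated cultures; one-way ANOVA with Tukey test.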

PBL [2] = test: Radioprotective activity in 2-Gy gamma irradiated human PBL assessed as incidence of micronuclei in 1000 binucleated cells at 1.5 uM treated for 2 to 19 hrs followed by compound washout measured after 72 hrs by cytochalasin-B-blocked micronucleus assay (reference value: 183 +/- 9.6); assay type: functional; procedure, shortened: as §1
PBL [3] = test: Radioprotective activity in 2-Gy gamma irradiated human PBL assessed as frequency of micronuclei at 1.5 uM treated for 2 to 19 hrs followed by compound washout measured after 72 hrs by cytochalasin-B-blocked micronucleus assay relative to control; assay type: functional; procedure, shortened: as §1
PBL [4] = test: Toxicity in 2-Gy gamma irradiated human PBL assessed as cytokinesis-block proliferation index at 3.1 uM treated for 2 to 19 hrs followed by compound washout measured after 72 hrs (reference value: 1.6 +/- 0.1); assay type: cell-based
PBL [5] = test: Radioprotective activity in 2-Gy gamma irradiated human PBL assessed as incidence of micronuclei in binucleated cells at 1.5 uM treated for 2 to 19 hrs followed by compound washout measured after 72 hrs by cytochalasin-B-blocked micronucleus assay (reference value: 1.2 +/- 0.03); assay type: functional; procedure, shortened: as §1
PBL [6] = test: Radioprotective activity in 2-Gy gamma irradiated human PBL assessed as incidence of micronuclei in 1000 binucleated cells at 0.8 uM treated for 2 to 19 hrs followed by compound washout measured after 72 hrs by cytochalasin-B-blocked micronucleus assay (reference value: 183 +/- 9.6); assay type: functional; procedure, shortened: as §1
PBL [7] = test: Radioprotective activity in 2-Gy gamma irradiated human PBL assessed as binucleated cells with micronuclei at 1.5 uM treated for 2 to 19 hrs followed by compound washout measured after 72 hrs by cytochalasin-B-blocked micronucleus assay (reference value: 15.5 +/- 0.6%); assay type: functional; procedure, shortened: as §1
PBL [8] = test: Radioprotective activity in 2-Gy gamma irradiated human PBL assessed as incidence of micronuclei in binucleated cells at 3.1 uM treated for 2 to 19 hrs followed by compound washout measured after 72 hrs by cytochalasin-B-blocked micronucleus assay (reference value: 1.2 +/- 0.03); assay type: functional; procedure, shortened: as §1
PBL [9] = test: Toxicity in 2-Gy gamma irradiated human PBL assessed as cytokinesis-block proliferation index at 0.8 uM treated for 2 to 19 hrs followed by compound washout measured after 72 hrs (reference value: 1.6 +/- 0.1); assay type: cell-based
PBL [10] = test: Radioprotective activity in 2-Gy gamma irradiated human PBL assessed as binucleated cells with micronuclei at 0.8 uM treated for 2 to 19 hrs followed by compound washout measured after 72 hrs by cytochalasin-B-blocked micronucleus assay (reference value: 15.5 +/- 0.6%); assay type: functional; procedure, shortened: as §1
PBL [11] = test: Radioprotective activity in 2-Gy gamma irradiated human PBL assessed as incidence of micronuclei in binucleated cells at 0.8 uM treated for 2 to 19 hrs followed by compound washout measured after 72 hrs by cytochalasin-B-blocked micronucleus assay (reference value: 1.2 +/- 0.03); assay type: functional; procedure, shortened: as §1
PBL [12] = test: Radioprotective activity in 2-Gy gamma irradiated human PBL assessed as frequency of micronuclei at 3.1 uM treated for 2 to 19 hrs followed by compound washout measured after 72 hrs by cytochalasin-B-blocked micronucleus assay relative to control; assay type: functional; procedure, shortened: as §1
PBL [13] = test: Radioprotective activity in 2-Gy gamma irradiated human PBL assessed as incidence of micronuclei in 1000 binucleated cells at 3.1 uM treated for 2 to 19 hrs followed by compound washout measured after 72 hrs by cytochalasin-B-blocked micronucleus assay (reference value: 183 +/- 9.6); assay type: functional; procedure, shortened: as §1
PBL [14] = test: Radioprotective activity in 2-Gy gamma irradiated human PBL assessed as frequency of micronuclei at 0.8 uM treated for 2 to 19 hrs followed by compound washout measured after 72 hrs by cytochalasin-B-blocked micronucleus assay relative to control; assay type: functional; procedure, shortened: as §1
PBL [15] = test: Toxicity in 2-Gy gamma irradiated human PBL assessed as cytokinesis-block proliferation index at 1.5 uM treated for 2 to 19 hrs followed by compound washout measured after 72 hrs (reference value: 1.6 +/- 0.1); assay type: cell-based

Structure (SMILES) | Activity (PBL [1]) [%] | Activity (PBL [2]) | Activity (PBL [3]) [%] | Activity (PBL [4]) | Activity (PBL [5]) | Activity (PBL [6]) | Activity (PBL [7]) [%] | Activity (PBL [8]) | Activity (PBL [9]) | Activity (PBL [10]) [%] | Activity (PBL [11]) | Activity (PBL [12]) [%] | Activity (PBL [13]) | Activity (PBL [14]) [%] | Activity (PBL [15])
C[C@@H]1O[C@@H](O[C@H]2[C@H](Oc3c(-c4ccc(O)c(O)c4)oc4cc5c(c(O)c4c3=O)OCO5)O[C@H](CO)[C@@H](O)[C@@H]2O)[C@H](O)[C@H](O)[C@H]1O | 15.3 | 178.8 | 97.7 | 1.7 | 1.3 | 181 | 14.1 | 1.2 | 1.7 | 15.1 | 1.2 | 102.2 | 187 | 98.9 | 1.7
COc1cc(-c2oc3cc4c(c(O)c3c(=O)c2O[C@@H]2O[C@H](CO)[C@@H](O)[C@H](O)[C@H]2O[C@@H]2O[C@@H](C)[C@H](O)[C@@H](O)[C@H]2O)OCO4)ccc1O | 14.3 | 170.9 | 93.4 | 1.8 | 1.2 | 172 | 14.1 | 1.2 | 1.7 | 14.4 | 1.2 | 95.8 | 175.3 | 94 | 1.7
COc1cc(-c2oc3cc4c(c(O)c3c(=O)c2O[C@@H]2O[C@H](CO[C@@H]3O[C@@H](C)[C@H](O)[C@@H](O)[C@H]3O)[C@@H](O)[C@H](O)[C@H]2O)OCO4)ccc1O | 11.7 | 131.3 | 71.7 | 1.6 | 1.2 | 126.6 | 10.8 | 1.2 | 1.6 | 11.2 | 1.2 | 77.3 | 141.4 | 69.2 | 1.6
